Data from article PMC3367325 (Journal of Natural Products, 2012).
Read-outs that look alike come from different tables or passages of the source. Values belong to the molecule of their own block, whether it stands above or below them. Peptide text beside a SMILES is read from it. * marks the point of attachment. Cbz = O=C(OCc1ccccc1)*

What was measured:
alpha(2B) adrenoceptor = settings: cited from earlier work
[1] = target: human 20S proteasome (T-L activity) (Homo sapiens, UniProt Q99436); experiment: Tryptic-like; type: biochemical; settings: purified human 20S proteasome
Aggregation assay = type: physicochemical; settings: 1 to 10 µM
[2] = target: T1, human 20S proteasome (CT-L activity) (Homo sapiens, UniProt P28074); experiment: IC50 pre- and post-centrifugation of palau’amine in reaction buffer; type: biochemical; settings: 15,000g for 30 min, supernatant
In short: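 Test compound in reaction buffer was spun at 15000g for 30 min, and the IC50 was compared with that of unspun material. CT-L assay: 1 nM purified human 20S proteasome in 50 mM Tris-HCl pH 7.5 with 0.03% SDS and Suc-LLVY-AMC at its Km, at 37 °C. AMC fluorescence (ex 380/em 460 nm) was read each minute for 30 min, and the maximal rate gave activity.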

HeLa cells = experiment: Accumulation of ubiquitinylated proteins, confocal microscopy; type: cell-based, human; settings: 1.0 µM, 2 h, versus vehicle, p =0.001
[3] = target: T1, human 20S proteasome (CT-L activity)
[4] = pH of greater than seven; has been reported, no reference given; cited from earlier work
[5] = target: T1, human 20S proteasome (CT-L activity); experiment: Chymotryptic-like; type: biochemical; settings: purified human 20S proteasome

Structure (SMILES): NC1=N[C@]23CCCN2C(=O)c2cc(Br)c(Br)n2[C@@H]3N1 (racemic) [(±) -2, ±-dibromophakellin]
Activity against the alpha(2B) adrenoceptor (alpha(2B) adrenoceptor): agonist activity

Structure (SMILES): NC[C@@H]1[C@H]2CN3C(=O)c4cccn4[C@@H]4NC(N)=N[C@@]43[C@@H]2[C@]2(N=C(N)N[C@H]2O)[C@H]1Cl.O=C(O)C(F)(F)F (racemic) [(±) - 1, palau’amine]
Effect on T-L activity of the proteasome [1]: did not affect
Formation of aggregates (Aggregation assay): not to form aggregates
Change in CT-L IC50 post-centrifugation versus pre-centrifugation [2]: no significant change
Accumulation of ubiquitinylated proteins (ubiquitin-Alexa 546 red fluorescence) (HeLa cells): robust increase
CT-L proteolytic activity of 20S proteasome pre-washing ([3]; 1 µM MG-132, 1 µM epoxomicin, 10 µM palau’amine, 1 nM 20S): complete abrogation
Binding mechanism to the 20S proteasome ([3]; kinetic analysis and washing experiments): irreversible-type
CT-L proteolytic activity of 20S proteasome post-washing ([3]; washed with 500 volumes of reaction buffer): complete abrogation
Stability at pH greater than seven (reported) [4]: unstable

Structure (SMILES): CC(C)C[C@@H](C=O)NC(=O)[C@H](CC(C)C)NC(=O)[C@H](CC(C)C)NC(=O)OCc1ccccc1 [MG-132, reference compound] (Cbz-Leu-Leu-Leu-aldehyde)
CT-L proteolytic activity of 20S proteasome post-washing [3]: almost completely restored
CT-L proteolytic activity of 20S proteasome pre-washing [3]: completely abrogated

Inhibition of the proteasome (all activities) [5]: devoid of all activity
Structure (SMILES): O=c1c2cc(Br)c(Br)n2cc2n1CCC2 [compound 4]
